Measurements taken from ChEMBL document CHEMBL1687858, “Natural and semisynthetic mammea-type isoprenylated dihydroxycoumarins uncouple cellular respiration” (J Nat Prod, 2011).
Activity calls are given as the source filed them. No cut-off for these calls is given here.

Legend:
[1] = target: T1, Hypoxia inducible factors; HIF-1-alpha, HIF-2-alpha (Homo sapiens, UniProt Q16665+Q99814); assay: Inhibition of hypoxia-induced HIF1 activation in human T47D cells expressing pGL3 construct after 16 hrs by cell-based luciferase reporter assay
Method in brief: (§1)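 T47D cells carrying an HIF-1 luciferase reporter, induced for 16 h either by hypoxia (1% O2) or by 10 μM 1,10-phenanthroline, with compounds over 0.31 to 20 μM. IC50 and 95% CI taken from one representative of two independent experiments, each run in triplicate.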

[2] = target: T1, Hypoxia inducible factors; HIF-1-alpha, HIF-2-alpha; assay: Inhibition of 1,10-phenanthrolin-induced HIF1 activation in human T47D cells expressing pGL3 construct after 16 hrs by cell-based luciferase reporter assay; method in brief: as §1
T47D [3] = assay: Inhibition of hypoxia-induced VEGF protein secretion in human T47D cells upto 10 uM after 16 hrs by ELISA; assay type: functional
Method in brief: (§2)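 T47D cells held under hypoxia (1% O2, 16 h) with compound at 3 or 10 μM. VEGF in conditioned medium measured by ELISA and normalized to cellular protein. Normoxic and hypoxic medium controls included. Mean + SD from one experiment run in triplicate.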

T47D [4] = assay: Effect on cellular respiration in human T47D cells assessed as oxygen consumption at 0.3 uM by cell-based reporter assay; assay type: functional
Method in brief: (§3)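 Oxygen consumption of T47D cells measured with compound at 0.3, 1, 3 and 10 μM. Reported as Relative Respiration Rate = 100 × (OCR compound / OCR untreated control) − 100. FCCP included as reference uncoupler. Mean + SD from three independent experiments.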

T47D [5] = assay: Effect on cellular respiration in human T47D cells assessed as decrease in oxygen consumption at 10 uM by cell-based reporter assay; assay type: functional; method in brief: as §3
T47D [6] = assay: Effect on cellular respiration in human T47D cells assessed as decrease in oxygen consumption at 0.3 to 10 uM by cell-based reporter assay in presence of F0F1ATPase 1 uM inhibitor oligomycin; assay type: functional
T47D [7] = assay: Effect on cellular respiration in human T47D cells assessed as increase in state 4 respiration at 0.3 to 3 uM by cell-based reporter assay; assay type: functional
Method in brief: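 Respiring T47D cells given oligomycin (1 μM) to set state 4 respiration, then compound or FCCP added at 0.3, 1 and 3 μM. Reported as Respiration Index = OCR (oligomycin + compound) / OCR (oligomycin).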

T47D [8] = assay: Antiproliferative activity against human T47D cells after 48 hrs; assay type: functional, cell-based
Method in brief: (§4)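 Tumor cells (T47D or PC-3, from ATCC) exposed 48 h to compounds at 0.31 to 20 μM, from DMSO stocks with final DMSO under 0.5%. EC50 and 95% CI derived from one experiment run in triplicate. Maximum inhibition set at 50% for T47D and 40% for PC-3.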

PC-3 [9] = assay: Antiproliferative activity against human PC3 cells after 48 hrs; assay type: functional, cell-based; details: PC-3, 48 h; method in brief: as §4
T47D [10] = assay: Cytostatic effect against human T47D cells assessed as cell growth inhibition at 20 uM after 48 hrs; assay type: functional; design: scale not given: the % may be the effect or the level left
PC-3 [11] = assay: Antiproliferative activity against human PC3 cells assessed as cell viability at 20 uM; assay type: functional; details: read-out: Activity
T47D [12] = assay: Inhibition of hypoxia-induced VEGF protein secretion in human T47D cells after 16 hrs by ELISA; assay type: functional, cell-based; method in brief: as §2
T47D [13] = assay: Inhibition of hypoxia-induced VEGF protein secretion in human T47D cells at 3 uM after 16 hrs by ELISA; assay type: functional; method in brief: as §2

IC50 [1]	IC50 [2]	IC50 (T47D [8])	IC50 (PC-3 [9])	SMILES	Activity (T47D [3])	Activity (T47D [4])	Activity (T47D [5])	Activity (T47D [6])	Activity (T47D [7])	Activity (T47D [10])	viability at 20 µM (PC-3 [11])	inhibition (T47D [12])	inhibition (T47D [13])
9.96 µM	8.21 µM	5.52 µM	10.5 µM	CCCc1cc(=O)oc2c(CC=C(C)C)c(O)c(C(=O)[C@H](C)CC)c(O)c12	1 µM	inactive	Active	Active	Active	–	–	–	–
4.19 µM	4.12 µM	3.13 µM	3.36 µM	CCCCCc1cc(=O)oc2c(CC=C(C)C)c(O)c(C(=O)CC(C)C)c(O)c12	–	–	–	–	–	–	–	–	–
2.06 µM	1.68 µM	0.97 µM	1.16 µM	CCCC[C@H](OC(C)=O)c1cc(=O)oc2c(C(=O)[C@@H](C)CC)c(O)c(CC=C(C)C)c(OC(C)=O)c12	–	–	–	–	–	–	–	–	–
7.42 µM	11.3 µM	6.18 µM	10.6 µM	CCCC[C@H](O)c1cc(=O)oc2c(CC(=O)[C@@H](C)CC)c(OC)c(CC=C(C)C)c(OC)c12	–	–	–	–	–	–	–	–	–
0.83 µM	1.06 µM	0.73 µM	1.17 µM	CCCC[C@H](OC(C)=O)c1cc(=O)oc2c(C(=O)[C@@H](C)CC)c(OC(C)=O)c(CC=C(C)C)c(OC(C)=O)c12	–	inactive	Active	Active	Non-toxic	82%	65%	–	–
5.11 µM	5.47 µM	4.72 µM	6.41 µM	CCCC[C@H](OC(C)=O)c1cc(=O)oc2c(C(=O)[C@@H](C)CC)c(OC(C)=O)c(CC=C(C)C)c(O)c12	–	–	–	–	–	–	–	–	–
5.91 µM	15.7 µM	4.67 µM	> 20 µM	CCCC[C@H](OC)c1cc(=O)oc2c(CC(=O)[C@@H](C)CC)c(OC)c(CC=C(C)C)c(OC)c12	–	–	–	–	–	–	–	–	–
3.23 µM	3.73 µM	1.57 µM	2.18 µM	CC(C)=CCc1c(O)c(C(=O)CC(C)C)c2oc(=O)cc(-c3ccccc3)c2c1O [ISOMAMMEISIN]	–	inactive	Active	Active	Active	–	–	Dose-dependent effect	–
6.31 µM	6.5 µM	4.54 µM	6.41 µM	CCCC[C@H](O)c1cc(=O)oc2c(C(=O)[C@@H](C)CC)c(OC)c(CC=C(C)C)c(OC)c12	–	inactive	Active	Active	Non-toxic	91%	93%	Dose-dependent effect	Active
2.2 µM	1.28 µM	1.32 µM	2.27 µM	CCCc1cc(=O)oc2c(C(=O)CC(C)C)c(O)c(CC=C(C)C)c(O)c12	–	inactive	Active	Active	Active	–	–	Dose-dependent effect	inactive
1.72 µM	1.81 µM	0.91 µM	1.14 µM	CCCC[C@H](O)c1cc(=O)oc2c(C(=O)CC(C)C)c(O)c(CC=C(C)C)c(O)c12	–	–	–	–	–	–	–	–	–
3.73 µM	3.4 µM	1.56 µM	2.19 µM	CCCCCc1cc(=O)oc2c(C(=O)[C@@H](C)CC)c(O)c(CC=C(C)C)c(O)c12	–	–	–	–	–	–	–	–	–
5.04 µM	3.25 µM	3.22 µM	6.05 µM	CCCc1cc(=O)oc2c(C(=O)[C@@H](C)CC)c(O)c(CC=C(C)C)c(O)c12	–	–	–	–	–	–	–	–	–
5.7 µM	5.31 µM	3.57 µM	4.18 µM	CCCCCc1cc(=O)oc2c(CC=C(C)C)c(O)c(C(=O)[C@H](C)CC)c(O)c12 [MAMMEA C/AB]	–	–	–	–	–	–	–	–	–
2.76 µM	2.71 µM	1.36 µM	1.88 µM	CCCCCc1cc(=O)oc2c(C(=O)CC(C)C)c(O)c(CC=C(C)C)c(O)c12	–	inactive	Active	Active	Active	–	–	Dose-dependent effect	–
9.4 µM	9.56 µM	3.62 µM	7.03 µM	CCCc1cc(=O)oc2c(CC=C(C)C)c(O)c(C(=O)CC(C)C)c(O)c12	–	–	–	–	–	–	–	–	–
4.63 µM	4.82 µM	2.88 µM	3.82 µM	CC[C@H](C)C(=O)c1c(O)c(CC=C(C)C)c2oc(=O)cc(-c3ccccc3)c2c1O	–	–	–	–	–	–	–	–	–
6.76 µM	5.96 µM	4.01 µM	5.26 µM	CC[C@H](C)C(=O)c1c(O)c(CC=C(C)C)c(O)c2c(-c3ccccc3)cc(=O)oc12	–	–	–	–	–	–	–	–	–
13.2 µM	18.4 µM	6.95 µM	> 20 µM	CCCC[C@H](OC)c1cc(=O)oc2c(C(=O)[C@@H](C)CC)c(OC)c(CC=C(C)C)c(OC)c12	–	–	–	–	–	–	–	–	–
2.23 µM	2.3 µM	1.36 µM	2.09 µM	CCCC[C@H](O)c1cc(=O)oc2c(C(=O)[C@@H](C)CC)c(O)c(CC=C(C)C)c(O)c12	–	inactive	Active	Active	Active	–	–	Dose-dependent effect	inactive

SMILES	IC50 [1]	IC50 [2]	IC50 (T47D [8])	IC50 (PC-3 [9])	Activity (T47D [3])	Activity (T47D [4])	Activity (T47D [5])	Activity (T47D [6])	Activity (T47D [7])	Activity (T47D [10])	viability at 20 µM (PC-3 [11])	inhibition (T47D [12])	inhibition (T47D [13])
CC(C)=CCc1c(O)c(C(=O)CC(C)C)c(O)c2c(-c3ccccc3)cc(=O)oc12 [MAMMEISIN]	4.44 µM	3.71 µM	4.28 µM	5.31 µM	–	–	–	–	–	–	–	–	–
